Calls of active or inactive are those of the source. The calls are words filed in the database; no cut-off is given here.
Legend:
[1] = biological target: 5-hydroxytryptamine receptor 2A (Homo sapiens) (UniProt P28223); assay: Inhibition of Serotonin 5HT2A receptor at 4 uM
How it was run: (§1)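 Single-concentration screen within a 69-target selectivity panel. The test concentration was 4 μM, a level set by the compound's limited aqueous solubility.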

[2] = Inhibition of KCa channel at 4 uM
How it was run: (§2)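 Selectivity panel of 69 targets, test compound at 4 μM, a level set by aqueous solubility limits; percent inhibition recorded per target.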

[3] = Inhibition of BGTX-insensitive N-neuronal receptor at 4 uM; how it was run: as §2
[4] = Half life in rat at 10 mg/kg, po; type: ADME, organism-based; parameters: dose 10 mg/kg, route oral; details: in vivo
[5] = biological target: Histamine H3 receptor (Homo sapiens) (UniProt Q9Y5N1); assay: Inhibition of Histamine H3 receptor at 4 uM; how it was run: as §2
Rattus norvegicus [6] = assay: AUC (0 to 24 hrs) in rat at 1 mg/kg, iv; type: ADME, organism-based, Plasma; parameters: time < 24 hr, dose 1 mg/kg, route intravenous; details: in vivo
How it was run: (§3)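 Rat PK, intravenous arm of a paired iv/po study. Dosed in 2% Vitamin E TPGS (tocopheryl polyethylene glycol 1000 succinate). Parameters derived from plasma: Cmax, AUC0–24 h, terminal T1/2.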

[7] = biological target: Beta-2 adrenergic receptor (Homo sapiens) (UniProt P07550); assay: Inhibition of adrenergic beta 2 receptor at 4 uM; how it was run: as §1
[8] = Inhibition of AMPA receptor at 4 uM; how it was run: as §2
[9] = biological target: 5-hydroxytryptamine receptor 7 (Homo sapiens) (UniProt P34969); assay: Inhibition of Serotonin 5HT7 receptor at 4 uM; how it was run: as §1
[10] = Inhibition of KV channel at 4 uM; how it was run: as §2
[11] = Ratio of drug level in brain to plasma of rat at 10 mg/kg, po; type: ADME, organism-based; parameters: dose 10 mg/kg, route oral; details: read-out: BPR
How it was run: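 Rat pharmacokinetics: compounds given iv (1 or 3 mg/kg) and po (5 or 10 mg/kg) in 2% Vitamin E TPGS (tocopheryl polyethylene glycol 1000 succinate). Plasma sampled over 24 h for Cmax, Tmax, AUC0–24 h, T1/2, clearance, Vss and oral bioavailability. Brain to plasma ratio also measured.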

[12] = biological target: Histamine H1 receptor (Homo sapiens) (UniProt P35367); assay: Inhibition of Histamine H1 receptor at 4 uM; how it was run: as §2
[13] = biological target: Vasoactive intestinal polypeptide receptor 1 (Homo sapiens) (UniProt P32241); assay: Inhibition of VPAC1 receptor at 4 uM; how it was run: as §1
[14] = biological target: Epidermal growth factor receptor (Homo sapiens) (UniProt P00533); assay: Inhibition of EGFR receptor at 4 uM; how it was run: as §2
[15] = Inhibition of phosphodiesterase 3 at 4 uM; how it was run: as §1
[16] = biological target: Platelet-activating factor receptor (Homo sapiens) (UniProt P25105); assay: Inhibition of Platelet activating factor receptor at 4 uM; how it was run: as §1
[17] = biological target: Alpha-2A adrenergic receptor (Homo sapiens) (UniProt P08913); assay: Inhibition of adrenergic alpha 2 receptor at 4 uM; how it was run: as §1
[18] = Inhibition of bombesin receptor at 4 uM; how it was run: as §1
[19] = biological target: Sodium- and chloride-dependent betaine transporter (Homo sapiens) (UniProt P48065); assay: Inhibition of GABA transporter at 4 uM; how it was run: as §2
[20] = biological target: 5-hydroxytryptamine receptor 6 (Homo sapiens) (UniProt P50406); assay: Inhibition of Serotonin 5HT6 receptor at 4 uM; how it was run: as §1
Rattus norvegicus [21] = assay: Toxicity in Sprague-Dawley rat assessed as effect on vertical activity at 3 mg/kg, po measured after 3 hrs for 1 hr; type: organism-based; parameters: dose 3 mg/kg, route oral; details: in vivo
How it was run: (§4)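 Rats not habituated to the test environment, dosed orally at 3, 10 and 30 mg/kg. Spontaneous locomotor activity recorded after dosing: horizontal activity as movement time, plus vertical activity (rearing). Test run to exclude sedation.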

[22] = biological target: Cholecystokinin receptor type A (Homo sapiens) (UniProt P32238); assay: Inhibition of cholecystokinin CCKA receptor at 4 uM; how it was run: as §1
Rattus norvegicus [23] = assay: Toxicity in Sprague-Dawley rat assessed as effect on horizontal movement at 3 mg/kg, po measured after 3 hrs for 1 hr; type: organism-based; parameters: dose 3 mg/kg, route oral; details: in vivo; how it was run: as §4
[24] = Inhibition of Sigma opiate receptor at 4 uM; how it was run: as §1
[25] = Half life in rat at 1 mg/kg, iv; type: ADME, organism-based; parameters: dose 1 mg/kg, route intravenous; details: in vivo; how it was run: as §3
Rattus norvegicus [26] = assay: Toxicity in Sprague-Dawley rat assessed as effect on horizontal movement at 10 mg/kg, po measured after 3 hrs for 1 hr; type: organism-based; parameters: dose 10 mg/kg, route oral; details: in vivo; how it was run: as §4
[27] = biological target: Beta-1 adrenergic receptor (Homo sapiens) (UniProt P08588); assay: Inhibition of adrenergic beta 1 receptor at 4 uM; how it was run: as §1
[28] = biological target: Somatostatin receptor (Homo sapiens) (UniProt P35346+P30874+P31391+P30872+P32745); assay: Inhibition of somatostatin at 4 uM; how it was run: as §1
Rattus norvegicus [29] = species: Rattus norvegicus; assay: Metabolic stability in rat assessed as […] of isopentyl group; type: ADME, organism-based; details: in vivo
[30] = biological target: Type-1 angiotensin II receptor (Homo sapiens) (UniProt P30556); assay: Inhibition of angiotensin AT1 receptor at 4 uM; how it was run: as §1
[31] = biological target: Insulin receptor (Homo sapiens) (UniProt P06213); assay: Inhibition of Insulin receptor at 4 uM; how it was run: as §2
[32] = biological target: Substance-K receptor (Homo sapiens) (UniProt P21452); assay: Inhibition of Neurokinin NK2 receptor at 4 uM; how it was run: as §1
[33] = Half life in rat microsomes; type: ADME, Microsome
How it was run: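 Stability in human or rat liver microsomes; half-life (T1/2, min) of compound turnover reported.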

Rattus norvegicus [34] = species: Rattus norvegicus; assay: Metabolic stability in rat assessed as demethylation of one or both methoxy group; type: ADME, organism-based; details: in vivo
[35] = biological target: Gastrin/cholecystokinin type B receptor (Homo sapiens) (UniProt P32239); assay: Inhibition of cholecystokinin CCKB receptor at 4 uM; how it was run: as §1
[36] = biological target: Type-2 angiotensin II receptor (Homo sapiens) (UniProt P50052); assay: Inhibition of angiotensin AT2 receptor at 4 uM; how it was run: as §1
Rattus norvegicus [37] = assay: Decrease in restrained-stress induced […] release in plasma of Sprague-Dawley rat at 10 mg/kg, po pretreated with compound for 3 hrs by radioimmunoassay; type: functional, organism-based; parameters: dose 10 mg/kg
How it was run: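 Rats orally pretreated, then restrained for 10 min to induce stress. Plasma ACTH measured and compared with vehicle/no-stress and vehicle/stress groups.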

[38] = Inhibition of protein kinase C at 4 uM; how it was run: as §1
[39] = biological target: Adenosine receptor A1 (Homo sapiens) (UniProt P30542); assay: Inhibition of adenosine A1 receptor at 4 uM; how it was run: as §1
Rattus norvegicus [40] = assay: Toxicity in Sprague-Dawley rat assessed as effect on horizontal movement at 30 mg/kg, po measured after 3 hrs for 1 hr; type: organism-based; parameters: dose 30 mg/kg, route oral; details: in vivo; how it was run: as §4
[41] = biological target: Cannabinoid receptor 1 (Homo sapiens) (UniProt P21554); assay: Inhibition of cannabinoid CB1 receptor at 4 uM; how it was run: as §1
[42] = biological target: Endothelin receptor type B (Homo sapiens) (UniProt P24530); assay: Inhibition of endothelin ETB at 4 uM; how it was run: as §1
[43] = biological target: Corticotropin-releasing factor receptor 1 (Rattus norvegicus, UniProt P35353); assay: Displacement of [125I]-sauvagine from rat CRF-1 receptor expressed in rat cortical membrane after 2 hrs by scintillation counting; type: cell membranes
How it was run: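 Displacement of [125I]-sauvagine binding from rat cortical membrane homogenate with increasing compound concentrations; Ki derived.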

Rattus norvegicus [44] = assay: Antihyperlocomotion activity in Wistar rat assessed as decrease in CRF-induced hyperlocomotion at 30 mg/kg, po administered 3 hrs before CRF challenge measured after 1 hr; type: functional, organism-based; parameters: dose 30 mg/kg
How it was run: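 Rats received 0.3 μg CRF intracerebroventricularly, with oral pretreatment 3 h before in vehicle TPGS. Readout was movement time (locomotor activity), compared against TPGS/CRF controls.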

Chain of Histamine H1 receptor (Homo sapiens) (P35367 whole entry): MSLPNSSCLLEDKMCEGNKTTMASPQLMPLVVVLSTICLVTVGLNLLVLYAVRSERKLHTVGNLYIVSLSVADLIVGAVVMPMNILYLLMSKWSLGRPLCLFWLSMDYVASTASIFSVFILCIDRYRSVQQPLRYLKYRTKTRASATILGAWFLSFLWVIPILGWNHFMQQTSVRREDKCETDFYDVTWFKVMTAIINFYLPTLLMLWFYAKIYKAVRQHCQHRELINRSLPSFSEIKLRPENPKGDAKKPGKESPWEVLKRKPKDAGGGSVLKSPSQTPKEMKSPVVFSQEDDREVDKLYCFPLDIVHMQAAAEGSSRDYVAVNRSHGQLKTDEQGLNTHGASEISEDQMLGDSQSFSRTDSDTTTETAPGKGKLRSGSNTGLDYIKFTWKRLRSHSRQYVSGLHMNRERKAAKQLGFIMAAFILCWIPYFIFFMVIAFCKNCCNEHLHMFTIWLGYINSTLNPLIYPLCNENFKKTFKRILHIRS
Chain of 5-hydroxytryptamine receptor 2A (Homo sapiens) (P28223 whole entry): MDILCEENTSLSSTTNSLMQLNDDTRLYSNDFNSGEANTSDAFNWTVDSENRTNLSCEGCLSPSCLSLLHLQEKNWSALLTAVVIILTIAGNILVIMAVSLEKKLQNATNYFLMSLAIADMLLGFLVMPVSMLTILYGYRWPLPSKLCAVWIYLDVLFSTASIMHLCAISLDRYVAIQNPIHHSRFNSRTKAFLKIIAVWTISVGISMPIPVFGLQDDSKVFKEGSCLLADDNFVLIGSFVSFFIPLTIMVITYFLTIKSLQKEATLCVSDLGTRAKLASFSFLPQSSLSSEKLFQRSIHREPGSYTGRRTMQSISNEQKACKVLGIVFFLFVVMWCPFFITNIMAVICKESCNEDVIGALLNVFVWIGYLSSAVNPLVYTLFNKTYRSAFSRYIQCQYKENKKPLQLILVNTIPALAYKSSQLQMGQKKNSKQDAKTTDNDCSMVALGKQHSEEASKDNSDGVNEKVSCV
Chain of 5-hydroxytryptamine receptor 7 (Homo sapiens) (P34969 whole entry): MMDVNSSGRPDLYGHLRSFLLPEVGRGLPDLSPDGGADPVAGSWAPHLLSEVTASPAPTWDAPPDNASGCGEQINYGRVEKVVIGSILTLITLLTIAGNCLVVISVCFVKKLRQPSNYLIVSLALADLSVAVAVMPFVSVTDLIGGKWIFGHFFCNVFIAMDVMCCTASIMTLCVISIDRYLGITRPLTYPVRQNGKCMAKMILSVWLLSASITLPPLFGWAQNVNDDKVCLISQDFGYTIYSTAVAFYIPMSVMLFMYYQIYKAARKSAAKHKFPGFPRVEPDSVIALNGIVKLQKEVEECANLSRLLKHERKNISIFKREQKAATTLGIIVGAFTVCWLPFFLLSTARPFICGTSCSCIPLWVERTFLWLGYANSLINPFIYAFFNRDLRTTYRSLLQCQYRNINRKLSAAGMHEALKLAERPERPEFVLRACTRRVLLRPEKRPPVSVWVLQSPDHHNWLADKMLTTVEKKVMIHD
Chain of Beta-1 adrenergic receptor (Homo sapiens) (P08588 whole entry, looked up): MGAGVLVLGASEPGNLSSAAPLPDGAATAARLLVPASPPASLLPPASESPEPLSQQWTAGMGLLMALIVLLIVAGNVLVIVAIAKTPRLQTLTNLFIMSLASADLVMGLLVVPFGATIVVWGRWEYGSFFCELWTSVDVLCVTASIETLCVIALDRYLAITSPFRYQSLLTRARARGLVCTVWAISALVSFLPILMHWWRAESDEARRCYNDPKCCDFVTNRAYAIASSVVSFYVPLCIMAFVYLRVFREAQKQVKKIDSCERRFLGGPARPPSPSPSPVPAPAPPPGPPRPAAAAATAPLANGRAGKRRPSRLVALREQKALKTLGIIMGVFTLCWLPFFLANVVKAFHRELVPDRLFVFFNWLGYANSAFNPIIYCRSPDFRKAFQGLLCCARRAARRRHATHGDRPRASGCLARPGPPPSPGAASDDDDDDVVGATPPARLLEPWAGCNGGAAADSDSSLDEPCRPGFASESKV
Chain of Type-1 angiotensin II receptor (Homo sapiens) (P30556 whole entry): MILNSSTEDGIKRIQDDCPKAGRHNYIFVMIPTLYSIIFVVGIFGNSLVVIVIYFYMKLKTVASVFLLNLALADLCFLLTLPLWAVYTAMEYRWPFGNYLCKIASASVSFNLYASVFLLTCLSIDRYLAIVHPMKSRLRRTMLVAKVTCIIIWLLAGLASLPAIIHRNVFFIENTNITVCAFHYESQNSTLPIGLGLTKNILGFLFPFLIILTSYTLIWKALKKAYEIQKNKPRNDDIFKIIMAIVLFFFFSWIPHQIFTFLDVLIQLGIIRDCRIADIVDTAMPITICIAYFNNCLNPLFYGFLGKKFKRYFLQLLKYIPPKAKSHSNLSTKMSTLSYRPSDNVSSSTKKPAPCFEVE
Chain of Epidermal growth factor receptor (Homo sapiens) (P00533 whole entry): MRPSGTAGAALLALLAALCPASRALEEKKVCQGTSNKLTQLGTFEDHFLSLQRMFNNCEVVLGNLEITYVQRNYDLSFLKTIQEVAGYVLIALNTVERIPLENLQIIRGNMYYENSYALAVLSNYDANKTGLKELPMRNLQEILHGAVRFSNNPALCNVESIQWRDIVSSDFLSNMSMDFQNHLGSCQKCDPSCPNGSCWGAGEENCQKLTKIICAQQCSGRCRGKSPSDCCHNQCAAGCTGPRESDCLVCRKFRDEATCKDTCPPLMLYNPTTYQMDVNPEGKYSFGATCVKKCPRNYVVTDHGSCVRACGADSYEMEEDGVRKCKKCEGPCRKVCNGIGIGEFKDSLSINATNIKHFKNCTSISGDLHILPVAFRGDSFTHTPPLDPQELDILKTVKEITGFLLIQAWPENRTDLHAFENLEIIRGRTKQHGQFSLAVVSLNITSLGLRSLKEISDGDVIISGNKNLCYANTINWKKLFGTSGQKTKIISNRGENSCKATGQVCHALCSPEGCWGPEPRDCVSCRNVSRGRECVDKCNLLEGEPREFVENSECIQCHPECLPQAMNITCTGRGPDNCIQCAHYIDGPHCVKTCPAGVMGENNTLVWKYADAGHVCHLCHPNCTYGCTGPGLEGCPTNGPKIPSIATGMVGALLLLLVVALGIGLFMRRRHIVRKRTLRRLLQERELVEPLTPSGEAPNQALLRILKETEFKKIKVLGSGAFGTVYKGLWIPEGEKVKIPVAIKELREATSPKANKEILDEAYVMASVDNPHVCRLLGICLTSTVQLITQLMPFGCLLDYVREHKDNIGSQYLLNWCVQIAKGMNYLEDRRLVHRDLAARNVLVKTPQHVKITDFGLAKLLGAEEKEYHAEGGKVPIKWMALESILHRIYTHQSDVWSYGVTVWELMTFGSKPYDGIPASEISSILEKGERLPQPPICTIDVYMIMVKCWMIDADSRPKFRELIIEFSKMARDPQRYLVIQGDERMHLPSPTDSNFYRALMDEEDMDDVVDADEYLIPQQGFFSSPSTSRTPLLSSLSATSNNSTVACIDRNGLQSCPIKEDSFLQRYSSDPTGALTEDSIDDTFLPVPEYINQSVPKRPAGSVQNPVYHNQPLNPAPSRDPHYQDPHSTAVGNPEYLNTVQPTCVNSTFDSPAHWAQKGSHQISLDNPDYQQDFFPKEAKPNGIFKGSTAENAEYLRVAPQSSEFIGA
Chain of Gastrin/cholecystokinin type B receptor (Homo sapiens) (P32239 whole entry): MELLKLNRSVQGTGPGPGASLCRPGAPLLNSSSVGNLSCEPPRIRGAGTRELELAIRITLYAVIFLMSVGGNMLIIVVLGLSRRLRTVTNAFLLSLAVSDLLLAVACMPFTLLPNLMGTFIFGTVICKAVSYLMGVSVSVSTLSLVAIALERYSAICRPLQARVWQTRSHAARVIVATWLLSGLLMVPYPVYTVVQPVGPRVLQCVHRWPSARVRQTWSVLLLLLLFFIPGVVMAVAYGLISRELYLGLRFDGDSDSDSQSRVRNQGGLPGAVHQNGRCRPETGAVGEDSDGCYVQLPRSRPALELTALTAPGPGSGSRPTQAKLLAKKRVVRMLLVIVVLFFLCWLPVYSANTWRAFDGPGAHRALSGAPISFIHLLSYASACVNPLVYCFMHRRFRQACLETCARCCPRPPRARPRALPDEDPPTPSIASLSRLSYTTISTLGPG
Chain of Adenosine receptor A1 (Homo sapiens) (P30542 whole entry): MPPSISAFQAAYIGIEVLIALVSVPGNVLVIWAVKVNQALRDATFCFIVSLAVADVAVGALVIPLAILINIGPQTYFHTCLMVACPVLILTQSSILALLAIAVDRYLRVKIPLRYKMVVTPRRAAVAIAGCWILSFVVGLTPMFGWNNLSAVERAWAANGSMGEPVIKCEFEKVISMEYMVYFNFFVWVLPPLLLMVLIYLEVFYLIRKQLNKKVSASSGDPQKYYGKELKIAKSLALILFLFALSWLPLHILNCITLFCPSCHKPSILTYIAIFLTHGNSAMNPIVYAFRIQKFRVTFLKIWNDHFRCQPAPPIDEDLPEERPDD
Chain of Alpha-2A adrenergic receptor (Homo sapiens) (P08913 whole entry): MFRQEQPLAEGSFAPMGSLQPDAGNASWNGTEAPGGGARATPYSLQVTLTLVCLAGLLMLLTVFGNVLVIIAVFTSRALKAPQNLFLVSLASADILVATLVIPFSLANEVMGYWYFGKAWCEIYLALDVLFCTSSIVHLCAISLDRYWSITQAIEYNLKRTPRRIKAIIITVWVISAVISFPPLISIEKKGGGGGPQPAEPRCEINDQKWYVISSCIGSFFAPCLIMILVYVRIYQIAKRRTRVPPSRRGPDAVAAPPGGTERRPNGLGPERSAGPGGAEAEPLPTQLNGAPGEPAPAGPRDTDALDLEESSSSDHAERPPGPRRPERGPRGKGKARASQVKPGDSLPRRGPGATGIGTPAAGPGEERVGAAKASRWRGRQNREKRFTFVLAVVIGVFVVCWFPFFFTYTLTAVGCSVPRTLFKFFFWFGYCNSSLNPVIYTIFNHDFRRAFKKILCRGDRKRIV

inhibition [1]: > 16%
inhibition [2]: > 16%
inhibition [3]: > 16%
half-life [4]: 8.4 h
inhibition [5]: > 16%
AUC (Rattus norvegicus [6]): 4499 ng·h/mL
inhibition [7]: > 16%
inhibition [8]: > 16%
inhibition [9]: > 16%
inhibition [10]: > 16%
Kp [11]: 5.4
inhibition [12]: > 16%
inhibition [13]: > 16%
inhibition [14]: > 16%
inhibition [15]: > 16%
inhibition [16]: > 16%
inhibition [17]: > 16%
inhibition [18]: > 16%
inhibition [19]: > 16%
inhibition [20]: > 16%
inhibition [22]: > 16%
inhibition [24]: > 16%
half-life [25]: 8.4 h
inhibition [27]: > 16%
inhibition [28]: > 16%
Stability (Rattus norvegicus [29]): Unstable
inhibition [30]: > 16%
inhibition [31]: > 16%
inhibition [32]: > 16%
half-life [33]: 2 h
Stability (Rattus norvegicus [34]): Unstable
inhibition [35]: > 16%
inhibition [36]: > 16%
inhibition [38]: > 16%
inhibition [39]: > 16%
inhibition [41]: > 16%
inhibition [42]: > 16%
Ki [43]: 9.8 nM
SMILES: CCC(CC)Nc1nc(C)c(-c2ccc(OC(F)(F)F)cc2OC)nc1OC
Activity (Rattus norvegicus [21]): Non-toxic
Activity (Rattus norvegicus [23]): Non-toxic
Activity (Rattus norvegicus [26]): Non-toxic
Activity (Rattus norvegicus [37]): Active
Activity (Rattus norvegicus [40]): Non-toxic
Activity (Rattus norvegicus [44]): Active

From ChEMBL document CHEMBL1806459, “Discovery of N-(1-ethylpropyl)-[3-methoxy-5-(2-methoxy-4-trifluoromethoxyphenyl)-6-methyl-pyrazin-2-yl]amine 59 (NGD 98-2): an orally active corticotropin releasing factor-1 (CRF-1) receptor antagonist” (J Med Chem, 2011)
